Reference: PubChem BioAssay
Inconclusive results are not listed. Calls of active or inactive are those of the source.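 Rule for the calls, unless noted: active = growth inhibition above 25% in both replicates, a cutoff set 3 SD above the mean; inconclusive = above 25% in only one replicate; inactive = the rest.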

Experiments:
[1] = S. cerevisiae growth inhibition in permissive medium (OD615), pilot counter-assay for S. cerevisiae lifespan shortening project, permissive growth control (AID 705); settings: OD615, 24 h, at 10 µM, active compounds read high
Procedure, shortened: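 Material: engineered DeaD yeast; compound dosing: one dose 10 µM, DMSO 0.25% final; measure: yeast growth inhibition indicated by reduced 24 h OD615; detection: OD615 turbidity read; incubation: cells pre-grown 4 h, then 24 h compound exposure, 30 °C humidified; medium: permissive synthetic complete medium with raffinose and galactose carbon sources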

[2] = S. cerevisiae growth inhibition in restrictive medium, OD615, pilot screen, restrictive growth control, yeast lifespan reduction project (AID 706;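 active = growth inhibition above a set limit, 3 SD over mean compound inhibition, in both replicates, cut at about 43% in these data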;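 note: modified DeaD lifespan yeast strain shifted to restrictive glucose medium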); settings: OD615, 48 h, at 10 µM, active compounds read high
Procedure, shortened: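 material = engineered S. cerevisiae DeaD strain | medium = glucose-based CSMM-D restrictive medium | times = 4 h pre-incubation, 48 h exposure at 30 °C | technique = OD615 absorbance reading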

[3] = doxorubicin toxicity protection in MRP-1 cells – H69AR cells, CellTiter-Glo, duplicate, MRP-1 activator project, pilot screen (AID 807;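 active = viability increase at or above a cutoff of the median across tested compounds plus 3 SD, cut at about 8.5% in these data, passing the limit was not always enough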;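 note: compound pretreatment 18-22 h then 72 h combined with doxorubicin; 0% = doxorubicin alone and 100% = vehicle without doxorubicin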); settings: H69AR viability with doxorubicin, CellTiter-Glo luminescence; at 10 µM; active compounds read high
[4] = viability of HCT116 without oncogenic beta-catenin – human colon tumor cells, pilot screen (AID 823;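 active = cell viability at or below a set limit in both duplicate runs, the limit being the all-compound median minus 4 SD, cut at about 23% in these data, passing the limit was not always enough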;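 note: 0% = wells killed by 20 µM Hyamine and 100% = untreated DMSO cell wells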); settings: HCT116 beta-catenin knockout viability, CellTiter-Glo, 60 h; at 10 µM; active compounds read low
[5] = viability of PTEN-null HCT116 cells – cell-based, HCT116 clonal line, CellTiter-Glo, pilot screen (AID 824;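 active = viability at or below 27.92% in each of two runs, the all-compound median minus 4 SD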;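 note: 0% = 20 µM Hyamine control and 100% = vehicle cell control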); settings: HCT116 PTEN-deleted viability, 60 h, at 10 µM, active compounds read low
[6] = RAM pathway blockade in budding yeast – dse1pr::URA3 reporter, 5-FOA selection, pilot screen (AID 869;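 active = inhibition over a set limit, the all-compound mean plus 3 SD, in both replicate runs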;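 note: 0% = DMSO wells with no growth and 100% = 10 µM 1-NA-PP1 with full growth; RAM network block rescues cells from 5-FOA so hits raise OD615 growth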); settings: S. cerevisiae dse1pr::URA3 5-FOA growth, OD615, 2 d; at 10 µM; active compounds read high; strain carries analog-sensitive mutant Cbk1 kinase
[7] = RAM signaling pathway blockade in yeast – S. cerevisiae, Pdr1DBD-CYC8 efflux-inhibited sensitized strain, primary screen (AID 1298;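 active = RAM network inhibition above 8.4% in each of two replicates, 3 SD over the compound average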;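 note: 0% = DMSO untreated cells without growth and 100% = 10 µM 1-NA-PP1 full growth; higher means more yeast growth rescued from 5-FOA killing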); settings: S. cerevisiae cbk1-as DSE1-URA3 strain, 5-FOA growth OD615, 2 d; at 50 µM; active compounds read high

Cc1cc(NC(=O)Nc2cccc3ccccc23)no1
inactive: growth inhibition [1] -3.55% | growth inhibition [2] 1.52% | viability increase [3] -4% | viability [4] 95.3% | viability [5] 89.1% | inhibition [6] -0.175% | RAM network inhibition [7] 5.09%

O=C(NCC1CCCO1)c1ccc2c(c1)OCO2 (stereo not drawn)
inactive: growth inhibition [1] -3.01% | growth inhibition [2] 6% | viability increase [3] 0.18% | viability [4] 98.4% | viability [5] 94.3% | inhibition [6] 0.385% | RAM network inhibition [7] 3.13%

C=CCOC(=O)C1=C(C)NC(=O)NC1/C=C/c1ccccc1 (stereo not drawn)
inactive: growth inhibition [1] -5.98% | growth inhibition [2] -13.1% | viability increase [3] -0.12% | viability [4] 92.5% | viability [5] 95% | inhibition [6] 2.77% | RAM network inhibition [7] 8.11%

CC1CCc2nn(CC(=O)NCCCN3CCCCC3)cc2C1 (stereo not drawn)
inactive: growth inhibition [1] -15.9% | growth inhibition [2] -10.3% | viability increase [3] -2.34% | viability [4] 105% | viability [5] 96.7% | inhibition [6] 1.18% | RAM network inhibition [7] 3.77%

C=CCn1c(SCCN2CCCCC2)nc2c1c(=O)[nH]c(=O)n2C
inactive: growth inhibition [1] -3.65% | growth inhibition [2] 6.96% | viability increase [3] -1.07% | viability [4] 109% | viability [5] 99.8% | inhibition [6] 1.17% | RAM network inhibition [7] 1.65%

COc1ccc(-n2c(Cc3cccn3C)nnc2SCC(=O)Nc2ccc(C(C)=O)cc2)cc1
inactive: growth inhibition [1] 3.63% | growth inhibition [2] 17.8% | viability increase [3] -3.67% | viability [4] 99.4% | viability [5] 90.8% | inhibition [6] 1.6% | RAM network inhibition [7] 3.56%

CCCCCOC(=O)Cn1c(=O)oc2ccccc21
inactive: growth inhibition [1] -7.12% | growth inhibition [2] 4.42% | viability increase [3] -1.13% | viability [4] 90.3% | viability [5] 97.8% | inhibition [6] 0.385% | RAM network inhibition [7] 4.28%

CCCCOC(=O)CCc1n[nH]c(=O)[nH]c1=O
inactive: growth inhibition [1] -11.1% | growth inhibition [2] -17.6% | viability increase [3] -1.14% | viability [4] 99.8% | viability [5] 99% | inhibition [6] 2.12% | RAM network inhibition [7] 2.93%

Cn1c(=O)c2c(nc(NC3CCCCC3)n2Cc2ccccc2)n(C)c1=O
inactive: growth inhibition [1] -0.82% | growth inhibition [2] 4.89% | viability increase [3] -3.11% | viability [4] 78.9% | viability [5] 75.5% | inhibition [6] 2.92% | RAM network inhibition [7] 3.48%

Cc1cc(C)c(S(=O)(=O)Nc2nnc(C)s2)c(C)c1
inactive: growth inhibition [1] -20.6% | growth inhibition [2] -11.7% | viability increase [3] 3.99% | viability [4] 102% | viability [5] 99.3% | inhibition [6] 0.87% | RAM network inhibition [7] 8.49%

Cc1c(C(=O)N2CCCc3ccccc32)sc2nc(-c3ccccc3)cn12
inactive: growth inhibition [1] -8.77% | growth inhibition [2] 0.195% | viability increase [3] -2.82% | viability [4] 65.9% | viability [5] 68.4% | inhibition [6] 2.46% | RAM network inhibition [7] 5.58%

CCOC(=O)c1c(C)n(C)c2ccc(OCC(O)CN3CCN(C)CC3)cc12 (stereo not drawn)
inactive: growth inhibition [1] -9.58% | growth inhibition [2] -16.5% | viability increase [3] -1.87% | viability [4] 96.2% | viability [5] 106% | inhibition [6] 1.1% | RAM network inhibition [7] -0.99%

C=C(C)Cc1c(C)nc(-c2ccccc2)[nH]c1=O
inactive: growth inhibition [1] -14% | growth inhibition [2] -14.1% | viability increase [3] 0.87% | viability [4] 99.7% | viability [5] 98.5% | inhibition [6] 1.76% | RAM network inhibition [7] 1.46%

CCn1c(C2CC(=O)N(c3cc(C)cc(C)c3)C2)nc2ccccc21 (stereo not drawn)
inactive: growth inhibition [1] -6.28% | growth inhibition [2] -7% | viability increase [3] -4.36% | viability [4] 87% | viability [5] 85% | inhibition [6] 1.13% | RAM network inhibition [7] 4.85%

Cc1sc2nc(SCC(=O)OC(C)C)n(C)c(=O)c2c1C
inactive: growth inhibition [1] -2.81% | growth inhibition [2] 31.4% | viability increase [3] -1.84% | viability [4] 105% | viability [5] 94.8% | inhibition [6] 2.59% | RAM network inhibition [7] 2.75%

Clc1ccc(OCc2nnc(-c3ccccc3Br)o2)c(Cl)c1
inactive: growth inhibition [1] -11.4% | growth inhibition [2] -17% | viability increase [3] -0.17% | viability [4] 95.9% | viability [5] 89.3% | RAM network inhibition [7] 14%
active: inhibition [6] 6%

COc1ccc(C2=CC(c3ccc(Cl)cc3)n3cnnc3N2)cc1OC (stereo not drawn)
inactive: growth inhibition [1] -1.79% | growth inhibition [2] 2.91% | viability increase [3] -2.06% | viability [4] 97.3% | viability [5] 87% | inhibition [6] 0.37% | RAM network inhibition [7] 0.78%

O=C(O)CSC1c2ccccc2C(=O)N1Cc1ccccc1 (stereo not drawn)
inactive: growth inhibition [1] -13.6% | growth inhibition [2] -2.05% | viability increase [3] 2.07% | viability [4] 94.4% | viability [5] 93.7% | inhibition [6] 0.06% | RAM network inhibition [7] 0.3%

Brc1ccc(-c2noc(COc3ccc4c(c3)CCC4)n2)o1
inactive: growth inhibition [1] -10.2% | growth inhibition [2] -11.6% | viability increase [3] 2.86% | viability [4] 95.8% | viability [5] 105% | inhibition [6] 1.22% | RAM network inhibition [7] 4.46%

CCOC(=O)CC1C(=O)NCCN1C(=O)c1cc2c(=O)n3ccccc3nc2s1 (stereo not drawn)
inactive: growth inhibition [1] -13.7% | growth inhibition [2] 0.575% | viability increase [3] 1.22% | viability [4] 95.3% | viability [5] 95.5% | inhibition [6] 1% | RAM network inhibition [7] 6.8%

O=C(NCC1CCCO1)c1ccc2nc(N3CCCCC3)sc2c1 (stereo not drawn)
inactive: growth inhibition [1] -2.59% | growth inhibition [2] -4.53% | viability increase [3] -0.46% | viability [4] 102% | viability [5] 96.8% | inhibition [6] 2.37% | RAM network inhibition [7] 1.03%

CCc1ccc(C2CC(=O)NC(SCC(=O)OC(C)C)=C2C#N)cc1 (stereo not drawn)
inactive: growth inhibition [1] -13.8% | growth inhibition [2] -4.45% | viability increase [3] 0.08% | viability [4] 78.9% | viability [5] 79.5% | inhibition [6] 1.15% | RAM network inhibition [7] 2.6%

CCn1c(=O)cc(N2CCC3(CC2)OCCO3)[nH]c1=O
inactive: growth inhibition [1] -15.1% | growth inhibition [2] -8.98% | viability increase [3] 0.57% | viability [4] 96.8% | viability [5] 93.2% | inhibition [6] 1.01% | RAM network inhibition [7] 1.74%

CCC(C)Nc1ncnc2c1cnn2Cc1ccc(Cl)cc1 (stereo not drawn)
inactive: growth inhibition [1] -13.7% | growth inhibition [2] -18.8% | viability increase [3] 6.18% | viability [4] 85.5% | viability [5] 86.7% | inhibition [6] -0.295% | RAM network inhibition [7] 2.14%
